Measurements taken from ChEMBL document CHEMBL1781989, “Novel β-carboline-tripeptide conjugates attenuate mesenteric ischemia/reperfusion injury in the rat” (2011).
Non-standard residues stand in square brackets, D forms with d. Residues, ends and D or L forms follow the SMILES beside them. Tpi = O=C(O)[C@@H]1Cc2c([nH]c3ccccc23)CN1

The molecules below were run on Mus musculus (assay: Analgesic activity in ICR mouse assessed as increase in pain threshold at 0.15 mmol/kg, po after 120 mins by tail flick method (reference value: 8.09 +/- 13.28 %)).
Assay type: functional
`O=C(O)[C@H](Cc1c[nH]c2ccccc12)NC(=O)[C@H](Cc1ccccc1)NC(=O)[C@H](CO)NC(=O)[C@@H]1Cc2c([nH]c3ccccc23)CN1` (H-[Tpi]SFW-OH) showed an Activity of 38.45%.
`C[C@@H](O)[C@H](NC(=O)[C@@H]1Cc2c([nH]c3ccccc23)CN1)C(=O)N[C@@H](Cc1ccccc1)C(=O)N[C@@H](Cc1c[nH]c2ccccc12)C(=O)O` (H-[Tpi]TFW-OH) was tested, and the Activity was 42.43%.
Work on `CC(C)[C@H](NC(=O)[C@@H]1Cc2c([nH]c3ccccc23)CN1)C(=O)N[C@@H](Cc1ccccc1)C(=O)N[C@@H](Cc1c[nH]c2ccccc12)C(=O)O` (H-[Tpi]VFW-OH) yielded an Activity of 35.79%.
Work on `O=C(O)[C@H](Cc1c[nH]c2ccccc12)NC(=O)[C@H](Cc1ccccc1)NC(=O)[C@H](Cc1c[nH]c2ccccc12)NC(=O)[C@@H]1Cc2c([nH]c3ccccc23)CN1` (H-[Tpi]WFW-OH) yielded an Activity of 28.55%.
In the case of `CC(=O)Oc1ccccc1C(=O)O` [ASPIRIN], the Activity was 33.24%.

These molecules were tested on Mus musculus (assay: Analgesic activity in ICR mouse assessed as increase in pain threshold at 0.15 mmol/kg, po after 30 mins by tail flick method (reference value: 5.03 +/- 10.26 %)).
Assay type: functional
`O=C(O)[C@H](Cc1c[nH]c2ccccc12)NC(=O)[C@H](Cc1ccccc1)NC(=O)[C@H](CO)NC(=O)[C@@H]1Cc2c([nH]c3ccccc23)CN1` (H-[Tpi]SFW-OH) showed an Activity of 30.56%.
Work on `C[C@@H](O)[C@H](NC(=O)[C@@H]1Cc2c([nH]c3ccccc23)CN1)C(=O)N[C@@H](Cc1ccccc1)C(=O)N[C@@H](Cc1c[nH]c2ccccc12)C(=O)O` (H-[Tpi]TFW-OH) yielded an Activity of 30.75%.
`CC(C)[C@H](NC(=O)[C@@H]1Cc2c([nH]c3ccccc23)CN1)C(=O)N[C@@H](Cc1ccccc1)C(=O)N[C@@H](Cc1c[nH]c2ccccc12)C(=O)O` (H-[Tpi]VFW-OH) gave an Activity of 39.47%.
In the case of `O=C(O)[C@H](Cc1c[nH]c2ccccc12)NC(=O)[C@H](Cc1ccccc1)NC(=O)[C@H](Cc1c[nH]c2ccccc12)NC(=O)[C@@H]1Cc2c([nH]c3ccccc23)CN1` (H-[Tpi]WFW-OH), the Activity was 35.05%.
For `CC(=O)Oc1ccccc1C(=O)O` [ASPIRIN], the Activity was 32.85%.

The molecules below were run on Mus musculus (assay: Analgesic activity in ICR mouse assessed as increase in pain threshold at 0.15 mmol/kg, po after 150 mins by tail flick method (reference value: 9.02 +/- 12.19 %)).
Assay type: functional
Work on `O=C(O)[C@H](Cc1c[nH]c2ccccc12)NC(=O)[C@H](Cc1ccccc1)NC(=O)[C@H](CO)NC(=O)[C@@H]1Cc2c([nH]c3ccccc23)CN1` (H-[Tpi]SFW-OH) yielded an Activity of 26.47%.
`C[C@@H](O)[C@H](NC(=O)[C@@H]1Cc2c([nH]c3ccccc23)CN1)C(=O)N[C@@H](Cc1ccccc1)C(=O)N[C@@H](Cc1c[nH]c2ccccc12)C(=O)O` (H-[Tpi]TFW-OH) gave an Activity of 23.19%.
`CC(C)[C@H](NC(=O)[C@@H]1Cc2c([nH]c3ccccc23)CN1)C(=O)N[C@@H](Cc1ccccc1)C(=O)N[C@@H](Cc1c[nH]c2ccccc12)C(=O)O` (H-[Tpi]VFW-OH) showed an Activity of 25.88%.
Work on `O=C(O)[C@H](Cc1c[nH]c2ccccc12)NC(=O)[C@H](Cc1ccccc1)NC(=O)[C@H](Cc1c[nH]c2ccccc12)NC(=O)[C@@H]1Cc2c([nH]c3ccccc23)CN1` (H-[Tpi]WFW-OH) yielded an Activity of 16.69%.
In the case of `CC(=O)Oc1ccccc1C(=O)O` [ASPIRIN], the Activity was 30.41%.

Each molecule was assayed on Mus musculus (assay: Analgesic activity in ICR mouse assessed as increase in pain threshold at 0.15 mmol/kg, po after 180 mins by tail flick method (reference value: 8.75 +/- 9.73 %)).
Assay type: functional
Work on `O=C(O)[C@H](Cc1c[nH]c2ccccc12)NC(=O)[C@H](Cc1ccccc1)NC(=O)[C@H](CO)NC(=O)[C@@H]1Cc2c([nH]c3ccccc23)CN1` (H-[Tpi]SFW-OH) yielded an Activity of 25.07%.
`C[C@@H](O)[C@H](NC(=O)[C@@H]1Cc2c([nH]c3ccccc23)CN1)C(=O)N[C@@H](Cc1ccccc1)C(=O)N[C@@H](Cc1c[nH]c2ccccc12)C(=O)O` (H-[Tpi]TFW-OH) gave an Activity of 19.25%.
Molecule `CC(C)[C@H](NC(=O)[C@@H]1Cc2c([nH]c3ccccc23)CN1)C(=O)N[C@@H](Cc1ccccc1)C(=O)N[C@@H](Cc1c[nH]c2ccccc12)C(=O)O` (H-[Tpi]VFW-OH) has an Activity of 16.03%.
Molecule `O=C(O)[C@H](Cc1c[nH]c2ccccc12)NC(=O)[C@H](Cc1ccccc1)NC(=O)[C@H](Cc1c[nH]c2ccccc12)NC(=O)[C@@H]1Cc2c([nH]c3ccccc23)CN1` (H-[Tpi]WFW-OH) has an Activity of 14.23%.
In the case of `CC(=O)Oc1ccccc1C(=O)O` [ASPIRIN], the Activity was 21.72%.

The molecules below were run on Mus musculus (assay: Analgesic activity in ICR mouse assessed as increase in pain threshold at 0.15 mmol/kg, po after 60 mins by tail flick method (reference value: 7.45 +/- 8.03 %)).
Assay type: functional
With `O=C(O)[C@H](Cc1c[nH]c2ccccc12)NC(=O)[C@H](Cc1ccccc1)NC(=O)[C@H](CO)NC(=O)[C@@H]1Cc2c([nH]c3ccccc23)CN1` (H-[Tpi]SFW-OH) the Activity was 42.32%.
In the case of `C[C@@H](O)[C@H](NC(=O)[C@@H]1Cc2c([nH]c3ccccc23)CN1)C(=O)N[C@@H](Cc1ccccc1)C(=O)N[C@@H](Cc1c[nH]c2ccccc12)C(=O)O` (H-[Tpi]TFW-OH), the Activity was 38.2%.
Work on `CC(C)[C@H](NC(=O)[C@@H]1Cc2c([nH]c3ccccc23)CN1)C(=O)N[C@@H](Cc1ccccc1)C(=O)N[C@@H](Cc1c[nH]c2ccccc12)C(=O)O` (H-[Tpi]VFW-OH) yielded an Activity of 45.77%.
Work on `O=C(O)[C@H](Cc1c[nH]c2ccccc12)NC(=O)[C@H](Cc1ccccc1)NC(=O)[C@H](Cc1c[nH]c2ccccc12)NC(=O)[C@@H]1Cc2c([nH]c3ccccc23)CN1` (H-[Tpi]WFW-OH) yielded an Activity of 36.45%.
`CC(=O)Oc1ccccc1C(=O)O` [ASPIRIN] gave an Activity of 38.45%.

The molecules below were run on Mus musculus (assay: Analgesic activity in ICR mouse assessed as increase in pain threshold at 0.15 mmol/kg, po after 90 mins by tail flick method (reference value: 7.53 +/- 11.54 %)).
Assay type: functional
`O=C(O)[C@H](Cc1c[nH]c2ccccc12)NC(=O)[C@H](Cc1ccccc1)NC(=O)[C@H](CO)NC(=O)[C@@H]1Cc2c([nH]c3ccccc23)CN1` (H-[Tpi]SFW-OH) showed an Activity of 44.13%.
For `C[C@@H](O)[C@H](NC(=O)[C@@H]1Cc2c([nH]c3ccccc23)CN1)C(=O)N[C@@H](Cc1ccccc1)C(=O)N[C@@H](Cc1c[nH]c2ccccc12)C(=O)O` (H-[Tpi]TFW-OH), the Activity was 40.36%.
`CC(C)[C@H](NC(=O)[C@@H]1Cc2c([nH]c3ccccc23)CN1)C(=O)N[C@@H](Cc1ccccc1)C(=O)N[C@@H](Cc1c[nH]c2ccccc12)C(=O)O` (H-[Tpi]VFW-OH) gave an Activity of 47.36%.
With `O=C(O)[C@H](Cc1c[nH]c2ccccc12)NC(=O)[C@H](Cc1ccccc1)NC(=O)[C@H](Cc1c[nH]c2ccccc12)NC(=O)[C@@H]1Cc2c([nH]c3ccccc23)CN1` (H-[Tpi]WFW-OH) the Activity was 35.19%.
With `CC(=O)Oc1ccccc1C(=O)O` [ASPIRIN] the Activity was 41.23%.

Each molecule was assayed on Mus musculus (assay: Antiinflammatory activity in ICR mouse assessed as inhibition of xylene-induced ear edema at 0.15 mmol/kg, po administered 30 mins before xylene challenge measured after 2 hrs relative to control).
Assay type: functional
Outline: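 Male ICR mice (20 ± 2 g), randomised to test, vehicle (CMC) and aspirin (10 mg/kg oral) groups. Test agents given orally as CMC suspension. After 30 min, 0.03 mL xylene applied to both faces of the right ear, left ear as control. At 2 h mice were killed and 7 mm ear punches weighed. Edema is the right-minus-left weight, and inhibition is taken against vehicle.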
`O=C(O)[C@H](Cc1c[nH]c2ccccc12)NC(=O)[C@H](Cc1ccccc1)NC(=O)[C@H](CO)NC(=O)[C@@H]1Cc2c([nH]c3ccccc23)CN1` (H-[Tpi]SFW-OH) gave an inhibition in vivo at 150 µmol/kg of 45.7%.
Work on `C[C@@H](O)[C@H](NC(=O)[C@@H]1Cc2c([nH]c3ccccc23)CN1)C(=O)N[C@@H](Cc1ccccc1)C(=O)N[C@@H](Cc1c[nH]c2ccccc12)C(=O)O` (H-[Tpi]TFW-OH) yielded an inhibition in vivo at 150 µmol/kg of 50.6%.
In the case of `CC(C)[C@H](NC(=O)[C@@H]1Cc2c([nH]c3ccccc23)CN1)C(=O)N[C@@H](Cc1ccccc1)C(=O)N[C@@H](Cc1c[nH]c2ccccc12)C(=O)O` (H-[Tpi]VFW-OH), the inhibition in vivo at 150 µmol/kg was 43.6%.
`O=C(O)[C@H](Cc1c[nH]c2ccccc12)NC(=O)[C@H](Cc1ccccc1)NC(=O)[C@H](Cc1c[nH]c2ccccc12)NC(=O)[C@@H]1Cc2c([nH]c3ccccc23)CN1` (H-[Tpi]WFW-OH) showed an inhibition in vivo at 150 µmol/kg of 51.5%.
